Assay [1] has as its target T1, Vasopressin V2 receptor (Homo sapiens, UniProt P30518). As to the kind of experiment: Displacement of [3H]vasopressin from human vasopressin V2 receptor expressed in CHO cells by microplate scintillation counting. It counts as cell-based.
For assay [2], the target named is T1, Vasopressin V2 receptor. Nature of the assay: Intrinsic activity at human vasopressin V2 receptor expressed in CHO cells assessed as cAMP accumulation by HTRF assay relative to arginine vasopressin. It counts as functional, cell-based.
Assay [3] concerns the target T1, Vasopressin V2 receptor. Nature of the assay: Agonist activity at human vasopressin V2 receptor expressed in CHO cells assessed as cAMP accumulation by HTRF assay. It counts as functional, cell-based. Put shortly: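 Cells kept in α-MEM with 10% FBS, penicillin/streptomycin and 0.1% amethopterin at 37 °C, 5% CO₂, grown to subconfluence, then serum-starved 24 h. Medium changed to α-MEM with 1 mmol/L IBMX and 0.1% BSA, compound added for 10 min at 37 °C. Lysis in PBS/0.2% Triton X-100, cAMP read by HTRF. Triplicate.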

Assay [4] addresses Vasopressin V2 receptor (Rattus norvegicus, UniProt Q00788). Nature of the assay: Displacement of [3H]vasopressin from rat vasopressin V2 receptor expressed in CHO cells by microplate scintillation counting. Type of assay: cell-based.

Active and inactive are the calls of the source. No cut-off for these calls is given here.

T1 sequence (P30518 whole entry): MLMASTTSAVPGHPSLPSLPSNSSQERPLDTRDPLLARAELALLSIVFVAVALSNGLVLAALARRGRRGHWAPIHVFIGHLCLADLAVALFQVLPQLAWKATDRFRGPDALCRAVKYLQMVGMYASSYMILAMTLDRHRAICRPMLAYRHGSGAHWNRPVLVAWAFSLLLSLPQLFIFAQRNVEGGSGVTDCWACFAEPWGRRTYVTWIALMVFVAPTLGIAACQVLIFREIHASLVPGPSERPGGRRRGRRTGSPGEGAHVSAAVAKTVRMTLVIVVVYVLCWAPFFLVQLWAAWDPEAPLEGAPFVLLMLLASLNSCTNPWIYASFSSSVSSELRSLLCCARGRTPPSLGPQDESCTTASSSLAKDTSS
Chain of Vasopressin V2 receptor (Rattus norvegicus, UniProt Q00788) (Q00788 whole entry): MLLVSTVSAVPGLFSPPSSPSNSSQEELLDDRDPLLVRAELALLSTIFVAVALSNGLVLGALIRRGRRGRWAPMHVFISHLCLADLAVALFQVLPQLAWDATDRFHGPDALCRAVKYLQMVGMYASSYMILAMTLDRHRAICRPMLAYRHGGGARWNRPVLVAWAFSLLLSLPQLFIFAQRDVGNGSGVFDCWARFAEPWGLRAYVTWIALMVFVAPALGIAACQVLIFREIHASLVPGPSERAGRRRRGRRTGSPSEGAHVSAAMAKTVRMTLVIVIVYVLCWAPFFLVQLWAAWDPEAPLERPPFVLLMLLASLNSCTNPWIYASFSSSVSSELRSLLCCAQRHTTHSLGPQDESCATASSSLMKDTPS

Molecule `CCc1ccn(-c2ccc(C(=O)N3CCC(F)(F)/C(=C\C(=O)NCc4ccccn4)c4ccccc43)c(Cl)c2)n1` had a Ki at Vasopressin V2 receptor [1] of 21 nM. Besides, the Activity on Vasopressin V2 receptor [2] was found to be 86.8%. For the same molecule, at Vasopressin V2 receptor [3], the EC50 was > 10000 nM.

Regarding `CN1CCN(c2ccc(C(=O)N3CCC(F)(F)/C(=C\C(=O)NCc4ccccn4)c4ccccc43)c(Cl)c2)CC1`, the Ki on Vasopressin V2 receptor [1] is 170 nM. Further, the Activity at Vasopressin V2 receptor [2] is 35.5%. The EC50 at Vasopressin V2 receptor [3] was > 10000 nM.

As for `O=C(/C=C1/c2ccccc2N(C(=O)c2ccc(NC(=O)c3ccccc3-c3ccccc3)cc2)CCC1(F)F)NCc1ccccn1`, on Vasopressin V2 receptor [4], affinity was put at a Ki of 0.4 nM. The result on Vasopressin V2 receptor [3] was inactive.

`CC(C)c1ccn(-c2ccc(C(=O)N3CCC(F)(F)/C(=C\C(=O)NCc4ccccn4)c4ccccc43)c(Cl)c2)n1` had an inhibitory constant (Ki) on Vasopressin V2 receptor [1] of 18 nM. Further, on Vasopressin V2 receptor [2], the Activity was 4.9%. Moreover, the EC50 at Vasopressin V2 receptor [3] was > 10000 nM.

Consider `Cc1ccn(-c2ccc(C(=O)N3CCC(F)(F)/C(=C\C(=O)NCc4ccccn4)c4ccccc43)c(Cl)c2)n1`, for which affinity at Vasopressin V2 receptor [4] was put at a Ki of 19 nM.

Values taken from ChEMBL document CHEMBL1152251, “Preparation of (4,4-difluoro-1,2,3,4-tetrahydro-5H-1-benzazepin-5-ylidene)acetamide derivatives as novel arginine vasopressin V(2) receptor agonists” (Bioorg Med Chem, 2008).
